Results as given in ChEMBL document CHEMBL5107963, “Design, synthesis and anti-mycobacterial evaluation of imidazo[1,2-a]pyridine analogues” (RSC Med Chem, 2022).
Values after ≈ are worked out from the molar mass of the structure shown.

System: Mycobacterium tuberculosis
Assay: Anti-mycobacterial activity against Mycobacterium tuberculosis H37Rv incubated for 5 days by alamar blue assay
Format: functional
Conditions: 120 h, time 5 day
How it was run: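 Inoculum from Löwenstein-Jensen culture suspended in Middlebrook 7H9 broth with 0.2% glycerol and 10% OADC, diluted 1:20. Compounds serially diluted in 7H9, final 100 to 0.4 µg/ml. Sealed plates incubated 37°C for 5 days, then Alamar Blue/10% Tween 80 (1:1) added for 24 h. Blue = no growth, pink = growth; MIC is lowest concentration preventing blue-to-pink change.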

Structure (SMILES)	MIC [µg/mL]
COc1ccc(-c2cn3cc(C4=CCN(S(=O)(=O)C5CCCC5)CC4)ccc3n2)cc1OC	25 (≈ 53.5 µM)
COc1ccc(-c2cn3cc(C4=CCN(C(=O)C5CCCCC5)CC4)ccc3n2)cc1OC	50 (≈ 112 µM)
COc1ccc(-c2cn3cc(C4=CCN(C(=O)c5cccc(F)c5)CC4)ccc3n2)cc1OC	50 (≈ 109 µM)
COc1ccc(-c2cn3cc(C4=CCN(C(=O)C5CC5)CC4)ccc3n2)cc1OC	50 (≈ 124 µM)
COc1ccc(-c2cn3cc(C4=CCN(S(=O)(=O)c5ccc(C(F)(F)F)cc5)CC4)ccc3n2)cc1OC	6.25 (≈ 11.5 µM)
COc1ccc(-c2cn3cc(C4=CCN(S(=O)(=O)c5ccc(C)cc5)CC4)ccc3n2)cc1OC	25 (≈ 51.1 µM)
COc1ccc(-c2cn3cc(C4=CCN(C(=O)c5ccc(F)cc5)CC4)ccc3n2)cc1OC	25 (≈ 54.6 µM)
COc1ccc(-c2cn3cc(C4=CCN(S(=O)(=O)c5ccccc5)CC4)ccc3n2)cc1OC	25 (≈ 52.6 µM)
COc1ccc(-c2cn3cc(C4=CCN(C(=O)c5cocn5)CC4)ccc3n2)cc1OC	50 (≈ 116 µM)
COc1ccc(-c2cn3cc(C4=CCN(C(=O)c5cccc(C(F)(F)F)c5)CC4)ccc3n2)cc1OC	12.5 (≈ 24.6 µM)
COc1ccc(-c2cn3cc(C4=CCN(C(=O)c5ccco5)CC4)ccc3n2)cc1OC	50 (≈ 116 µM)
COc1ccc(-c2cn3cc(C4=CCN(S(=O)(=O)C5CC5)CC4)ccc3n2)cc1OC	12.5 (≈ 28.4 µM)
COc1ccc(-c2cn3cc(C4=CCN(S(=O)(=O)c5ccc(C(C)=O)cc5)CC4)ccc3n2)cc1OC	6.25 (≈ 12.1 µM)
COc1ccc(-c2cn3cc(C4=CCN(C(=O)c5ccccn5)CC4)ccc3n2)cc1OC	100 (≈ 227 µM)
COc1ccc(-c2cn3cc(C4=CCN(S(=O)(=O)c5ccc(Cl)s5)CC4)ccc3n2)cc1OC	6.25 (≈ 12.1 µM)
COc1ccc(-c2cn3cc(C4=CCN(C(=O)c5cccs5)CC4)ccc3n2)cc1OC	25 (≈ 56.1 µM)

Structure (SMILES)	MIC [µg/mL]
COc1ccc(-c2cn3cc(C4=CCN(C(C)=O)CC4)ccc3n2)cc1OC	> 100
COc1ccc(-c2cn3cc(C4=CCN(S(=O)(=O)c5ccc(Cl)cc5)CC4)ccc3n2)cc1OC	6.25 (≈ 12.3 µM)
COc1ccc(-c2cn3cc(C4=CCN(C(=O)COCc5ccccc5)CC4)ccc3n2)cc1OC	50 (≈ 103 µM)
COc1ccc(-c2cn3cc(C4=CCN(S(=O)(=O)c5ccc(Br)cc5)CC4)ccc3n2)cc1OC	6.25 (≈ 11.3 µM)
COc1ccc(-c2cn3cc(C4=CCN(S(=O)(=O)c5ccc(C(C)(C)C)cc5)CC4)ccc3n2)cc1OC	6.25 (≈ 11.8 µM)
COc1ccc(-c2cn3cc(C4=CCN(S(=O)(=O)c5ccc(Br)s5)CC4)ccc3n2)cc1OC	3.12 (≈ 5.58 µM)
COc1ccc(-c2cn3cc(C4=CCN(S(=O)(=O)c5ccc(F)cc5)CC4)ccc3n2)cc1OC	6.25 (≈ 12.7 µM)
CCS(=O)(=O)N1CC=C(c2ccc3nc(-c4ccc(OC)c(OC)c4)cn3c2)CC1	12.5 (≈ 29.2 µM)
CCCS(=O)(=O)N1CC=C(c2ccc3nc(-c4ccc(OC)c(OC)c4)cn3c2)CC1	12.5 (≈ 28.3 µM)
COc1ccc(-c2cn3cc(C4=CCN(S(=O)(=O)C5CCCCC5)CC4)ccc3n2)cc1OC	25 (≈ 51.9 µM)
COc1ccc(-c2cn3cc(C4=CCN(S(=O)(=O)c5ccc([N+](=O)[O-])cc5)CC4)ccc3n2)cc1OC	6.25 (≈ 12 µM)
COc1ccc(-c2cn3cc(C4=CCN(C(=O)c5ccccc5F)CC4)ccc3n2)cc1OC	6.25 (≈ 13.7 µM)
COc1ccc(-c2cn3cc(C4=CCN(C(=O)C(C)(C)C)CC4)ccc3n2)cc1OC	100 (≈ 238 µM)
Nc1ccc(C(=O)O)c(O)c1 [AMINOSALICYLIC ACID]	12.5 (≈ 81.6 µM)
CC[C@@H](CO)NCCN[C@@H](CC)CO [ETHAMBUTOL]	6.25 (≈ 30.6 µM)
